Our source for the IC50 and Activity values is ChEMBL document CHEMBL1641525, “Antiproliferative and apoptotic sesquiterpene lactones from Carpesium faberi” (Bioorg Med Chem Lett, 2011).

The test system of assay [1] is MCF7. Briefly: Antiproliferative activity against human MCF7 cells after 48 hrs by MTT assay. In kind it is functional, cell-based. The note with it: MCF7, 48 h. In a few lines: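 MCF-7 (ATCC) grown in DMEM + 10% heat-inactivated FBS, penicillin/streptomycin, 37 °C, 5% CO2. Exponential cells seeded 4.0×10^3/well; after 24 h treated with a range of concentrations for 48 h in the dark. Medium refreshed, then MTT (1 mg/mL) for 4 h; formazan dissolved in DMSO, OD 570 nm. 0.5% DMSO negative control. IC50 from log concentration–viability curves.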

Assay [2] concerns MCF7. Briefly: Cell cycle arrest in human MCF7 cells assessed as accumulation at G2/M phase at IC50 concentration after 24 hrs using propidium iodide staining by flow cytometry. The class given is functional, cell-based. On the technique in general: A flow cytometer gives signals particle by particle.
The test system of assay [3] is MCF7. Briefly: Cell cycle arrest in human MCF7 cells assessed as accumulation at sub-G1 phase at IC50 concentration after 24 hrs using propidium iodide staining by flow cytometry. The class given is functional.

≈ marks a conversion by molar mass, not a printed value. Calls of active or inactive are those of the source. No cut-off for these calls is given here.

On to `C=C1C(=O)O[C@@H]2C[C@@]3(C)CCCC(=C)[C@]3(O)C[C@H]12` [TELEKIN], for which the IC50 (in general, the point on the concentration scale where inhibition reaches its midpoint) in assay [1] worked out at 3 µg/mL (≈ 12.1 µM). Besides, the outcome in assay [2] was Active.
As to `C=C1C(=O)O[C@@H]2C[C@H](C)C(CCC(C)=O)=CC[C@H]12` [TOMENTOSIN], the IC50 in assay [1] was over 50 µg/mL.
With `C=C1C(=O)O[C@H]2C[C@@H](C)[C@@H]3CC[C@H](O)[C@@]3(C)C[C@H]12` [PSEUDOGUAIANOLIDE], the midpoint of inhibition in assay [1], the IC50, lay at 9.8 µg/mL (≈ 39.1 µM). Moreover, in assay [2], the result was Active.
`C=C1C(=O)O[C@@H]2C[C@](C)(O)C3=CC[C@@](C)(O)[C@@H]3C[C@H]12` displayed an IC50 in assay [1] of 26.5 µg/mL (≈ 100 µM).
In assay [1], `C[C@@H]1C[C@@H]2OC(=O)[C@@H](C)[C@H]2C[C@]2(C)[C@@H](O[C@@H]3O[C@H](CO)[C@@H](O)[C@H](O)[C@H]3O)CC[C@@H]12` showed an IC50 of over 50 µg/mL.
Still for that read-out and setting: under `C/C(=C\CO)CC[C@@H]1[C@@]2(C)CCCC(C)(C)[C@@H]2CC[C@@]1(C)O` stands 18.6 µg/mL (≈ 60.3 µM); under `C/C(=C\CO)CCC[C@H](C)CCC[C@H](C)CCCC(C)C` [TRANS-PHYTOL], over 50 µg/mL.
In the case of `COc1cccc2c1C(=O)c1c(O)c3c(c(O)c1C2=O)C[C@@](O)(C(C)=O)C[C@@H]3O[C@H]1C[C@H](N)[C@H](O)[C@H](C)O1` [DAUNORUBICIN], the IC50 in assay [1] is 0.5 µg/mL (≈ 0.948 µM).
Still for that read-out and setting: under `C[C@@H]1C(=O)O[C@@H]2C[C@@]3(C)O[C@@H]3C[C@H](O)[C@@]3(C)O[C@@H]3C[C@H]12` [CARABROLACTONE A] stands over 50 µg/mL.
On the same count and under the same terms, as for `O=c1[nH]cc(F)c(=O)[nH]1` [FLUOROURACIL], the figure is 14.1 µg/mL (≈ 108 µM); as for `C=C1C(=O)O[C@H]2C[C@](C)(O)C3=CC[C@](C)(O)[C@@H]3C[C@H]12`, 31.9 µg/mL (≈ 121 µM).
Take `C=C1C(=O)O[C@H]2C[C@@](C)(O)C3=CC[C@](C)(O)[C@@H]3C[C@H]12` [GUAIANOLIDE]: in assay [3], the Activity is over 5%. In assay [1], this molecule returned an IC50 of 31.7 µg/mL (≈ 120 µM). Also, in assay [2], the result was Active.
`C=C1C(=O)O[C@@H]2C[C@@H](C)[C@@H]3CCC(=O)[C@@]3(C)C[C@H]12`: in assay [1], the IC50 was found to be 3.9 µg/mL (≈ 15.7 µM).
Still for that read-out and setting: under `C=C1C[C@H](O)C[C@]2(C)C[C@H]3OC(=O)[C@@H](C)[C@H]3C[C@@]12O` stands over 50 µg/mL.
As for `C=C1C(=O)O[C@@H]2C[C@]3(C)[C@@H](CC[C@H](C)OC(C)=O)[C@@H]3C[C@H]12`, the Activity in assay [3] is over 5%. In assay [1], this molecule returned an IC50 of 9.4 µg/mL (≈ 32.2 µM). Further, the outcome in assay [2] was Active.
Turning to `C=C1C(=O)O[C@@H]2C[C@](C)(O)C3=CC[C@](C)(O)[C@@H]3C[C@H]12`, it took 38.8 µg/mL (≈ 147 µM) to reach half-maximal inhibition in assay [1] (IC50).
Still for that read-out and setting: as for `C=C1C(=O)O[C@@H]2C[C@@]3(C)C[C@@H](O)CC(=C)[C@@H]3C[C@H]12` [IVALIN], the figure is 12.5 µg/mL (≈ 50.3 µM); as for `C=C1C(=O)O[C@H]2C=C(C)[C@@H]3CC[C@](C)(O)[C@@H]3C[C@H]12` [4-EPI-ISOINUVISCOLIDE], 16.3 µg/mL (≈ 65.6 µM); as for `C=C1C(=O)O[C@H]2C[C@@H](C)[C@@H]3CC[C@H](O)[C@@]3(C)[C@@H](O)[C@H]12` [CARABROLACTONE B], 10.7 µg/mL (≈ 40.2 µM).
